Measured values from PubChem BioAssay AID449757 (Broad Institute, 2010).
Active and inactive are the calls of the source.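 The calls were made as follows: active = compounds whose fitted caspase activation midpoint falls no more than tenfold above the top tested dose; inconclusive = flat fit with activity between 30 and 70 percent, or failed fit; inactive = the rest.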

These molecules were tested on MEF Flag-A1-IRES-BIM, caspase-Glo luminescence, 3 h (assay: Caspase-Glo signal, Flag-A1-IRES-BIM MEF cells – cell-based, alternate construct, luminescence, A1 (Bcl2A1) inhibitor project, dose response (AID 449757)).
Outline: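 Assay system: mouse embryonic fibroblasts primed via Flag-A1-IRES-BIM expression construct; quantity: 2500 cells per well, seeded one day before compound; medium: RPMI-1640 growth medium with 10% FBS; doses: 100 nL compound added per well by pin transfer; timing: 3-h compound at 37 °C, 30-min cooling, 1-h reagent at RT; measured by: CaspaseGlo luminescence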

Row | Structure (SMILES) | AC50
1 | Cc1ccc(NC(=O)CSc2nc3nc(C)c(Br)cc3[nH]2)cc1F | > 35 µM (inactive)
2 | Oc1ccc(/C=N/N2CCN(C3c4ccccc4-c4ccccc43)CC2)cc1O | 24 µM
3 | COc1ccc(S(=O)(=O)N2CC(O)CC2C(=O)OCC(=O)Nc2ccc(Cl)cn2)cc1 (stereo not drawn) | > 35 µM (inactive)
4 | C/C1=C\[C@@H](C)C/C=C/[C@H]2[C@@H]3O[C@]3(C)[C@@H](C)[C@H]3[C@H](Cc4c[nH]c5ccccc45)NC(=O)[C@]32C(=O)/C=C/C(=O)[C@@H]1O | 9.84 µM
5 | CC(C)CC(NC(=O)c1ccc(Cl)cc1)C(=O)OCC(=O)c1ccc2c(c1)NC(=O)CO2 (stereo not drawn) | 5.62 µM
6 | CCOC(=O)Cc1csc(/N=C/c2c(O)n(-c3ccc(C)c(C)c3)c(=O)c3ccccc23)n1 | 15.9 µM
7 | CCCCCCCC/C=C\CCCCCCCC(=O)NCCc1ccc(O)c(O)c1 | 11.6 µM
8 | O=C(NC1CCCC1)c1cccc2c1C(=O)c1ccc(/C=C/c3ccccc3)cc1S2(=O)=O | 7.48 µM
9 | Cc1ccc(C)c(NC(=S)NC(NC(=O)Cc2cccc3ccccc23)C(Cl)(Cl)Cl)c1 (stereo not drawn) | 13.2 µM
10 | CCOC(=O)/C(=C\c1ccc([N+](=O)[O-])cc1)C(=O)c1cc(C(C)=O)c(Nc2ccccc2)s1 | 1.81 µM
11 | C#CC(=O)N(c1cc(OC)ccc1OC)C(C(=O)NC1CCCC1)c1cccs1 (stereo not drawn) | > 35 µM (inactive)
12 | CCOC(=O)/C=c1\s/c(=C\c2ccc(C(=O)OC)cc2)c(=O)n1CC(=O)Nc1ccccc1 | > 35 µM (inactive)
13 | COC(=O)c1ccc2c(c1)C(C)(C)C(/C=C/c1ccc(O)cc1)=[N+]2C | 12.4 µM
14 | CC(C)(C)[C@H](N)C(=O)N[C@H]1CCC2C3CC=C4C[C@@H](O)CC[C@]4(C)C3CC[C@@]21C (stereo partly drawn) | > 35 µM (inactive)
15 | N#Cc1cccnc1N1CCN(C(=O)c2cccc3c2C(=O)c2ccc(-c4ccc(Cl)c(C(F)(F)F)c4)cc2S3(=O)=O)CC1 | > 35 µM (inactive)
16 | O=C(COc1ccc(/C=N/NC(=O)c2cc3ccccc3o2)cc1Br)Nc1ccccc1 | 25.3 µM
17 | CN1C2CCC1/C(=C/c1ccccn1)C(=O)/C2=C\c1ccccn1 | > 35 µM (inactive)
18 | Cc1nn(Cc2ccc(Cl)cc2Cl)c(C)c1NC(=O)Cn1nc([N+](=O)[O-])c(Cl)c1C | > 35 µM (inactive)
19 | CCOC(=O)c1sc(NC(=O)CSc2nc(C)cc(C)c2C#N)c(C#N)c1C | > 35 µM (inactive)
20 | COC(=O)CSc1nc(N)c2c3c(sc2n1)C(c1ccccc1)SC(c1ccccc1)C3 (stereo not drawn) | > 35 µM (inactive)
21 | COc1ccc(C2Nc3ccc4ccccc4c3-c3c2c(=O)oc2ccccc32)cc1 (stereo not drawn) | 14.9 µM
22 | CCS(=O)(=O)c1ncc(Cl)c(C(=O)Nc2ccc(S(=O)(=O)N3CCC(C)CC3)cc2)n1 | > 35 µM (inactive)

Row | Structure (SMILES) | AC50
23 | O=C(Nc1ccc([N+](=O)[O-])cc1)c1nc[nH]c1C(=O)NC1CCCCC1 | > 35 µM (inactive)
24 | Cc1ccc(-c2nc(NC(=O)c3nn(C)cc3[N+](=O)[O-])sc2C)cc1C | 3.62 µM
25 | O=C(c1ccc(COc2ccc3ccccc3c2)o1)N1N=C(C(F)F)CC1(O)C(F)F (stereo not drawn) | > 35 µM (inactive)
26 | COc1cc2ncnc(NCc3ccc(F)cc3)c2cc1OC | > 35 µM (inactive)
27 | Cc1ccc(Sc2c([N+](=O)[O-])c(=O)n(C)c3ccccc23)cc1 | > 35 µM (inactive)
28 | COc1cc(NC(=O)c2cccs2)ccc1NC(=O)c1cc2ccccc2o1 | > 35 µM (inactive)
29 | O=C(Nc1ccc([N+](=O)[O-])cc1)C(Cc1ccccc1)N1C(=O)c2cccc3cccc(c23)C1=O (stereo not drawn) | > 35 µM (inactive)
30 | O=C(NC1CCCCC1)C(c1ccc(F)cc1)N(CCc1ccccc1)C(=O)CN1C(=O)c2ccccc2S1(=O)=O (stereo not drawn) | 7.6 µM
31 | NS(=O)(=O)c1ccc(N/N=C2/CCCCC2C2CCCCC2)c([N+](=O)[O-])c1 (stereo not drawn) | 32.3 µM
32 | COc1cc(/C=C/[N+](=O)[O-])ccc1OC(=O)c1cccnc1 | 9.63 µM
33 | O=C1/C(=C\c2c(NCCOCCO)nc3ccccn3c2=O)SC(=S)N1Cc1ccco1 | > 35 µM (inactive)
34 | CC(C)(C)c1ccc2c(c1)OC(C(=O)N/N=C\c1ccc[nH]1)CO2 (stereo not drawn) | > 35 µM (inactive)
35 | COc1cc2c(-c3ccccc3)c(C)oc2cc1/C=N/NC(N)=S | > 35 µM (inactive)
36 | COc1ccc2c(-c3cc4ccc(OCc5ccc(F)cc5)cc4oc3=O)cc(=O)oc2c1 | 21.1 µM
37 | Cc1cc(NC(=O)CSc2nc3cc(Cl)ccc3c(=O)n2Cc2ccco2)no1 | > 35 µM (inactive)
38 | Cc1cc(C)cc(NC(=O)/C(C#N)=C/c2cn(CC(=O)NCc3ccco3)c3ccccc23)c1 | 8.5 µM
39 | CC(=O)OC(C)(C)/C=C/C(=O)[C@](C)(O)C1[C@H](O)C[C@@]2(C)C3CC=C4C(C[C@H](O)C(=O)C4(C)C)[C@]3(C)C(=O)C[C@]12C (stereo partly drawn) | > 35 µM (inactive)
40 | O=[N+]([O-])/C=C/c1cn(Cc2ccc(Cl)cc2)c2ccccc12 | 15.9 µM
41 | C=CC(=O)Nc1ccc(CN2C(=O)N(c3c(Cl)c(OC)cc(OC)c3Cl)Cc3cnc(NCCCCN(CC)CC)nc32)cc1 | > 35 µM (inactive)
42 | O=C(Nc1ccc(Cl)cc1Cl)c1cccc(N2C(=O)C=CC2=O)c1 | 19.1 µM
43 | O=C(CCl)N=c1sccn1Cc1ccccc1Cl | > 35 µM (inactive)
44 | CC1=NNC(=O)/C1=C\c1cn(-c2ccccc2)nc1-c1ccccc1 | 10.4 µM

Row | Structure (SMILES) | AC50
45 | O=C(NCCc1ccccc1)C(c1cccs1)N(C(=O)CCl)c1ccc(Cl)cc1 (stereo not drawn) | 13.3 µM
46 | COc1ccc(Cn2c(SCc3ccc(C)cc3)nc3cc(OC)c(OC)cc3c2=N)cc1Cl | > 35 µM (inactive)
47 | Cc1ccc(NC(=O)c2cc(N3C(=O)C=CC3=O)ccc2N2CCOCC2)cc1Cl | 15.8 µM
48 | N#Cc1c(C(F)(F)F)cc(-c2ccccc2)nc1SCC(=O)Nc1sc2c(c1C#N)CCC2 | > 35 µM (inactive)
49 | Cc1ccc(C(=O)COC(=O)c2ccc3c(c2)C(=O)N(c2cccc4ncccc24)C3=O)cc1 | 36.1 µM
50 | O=C(/C=C/c1ccc(F)cc1)NC(=S)Nc1ccccc1C(=O)NC1CCCCC1 | > 35 µM (inactive)
51 | Cc1ccc(S(=O)(=O)c2nnn3c2nc(Nc2cccc(C)c2)c2ccccc23)cc1 | > 35 µM (inactive)
52 | Cc1cc(C)cc(Cn2ncc(Cl)c(Cl)c2=O)c1 | > 35 µM (inactive)
53 | CCOC(=O)C1=C(c2ccccc2)O/C(=C(/C#N)C(F)(F)F)S1 | > 35 µM (inactive)
54 | Cc1ccc(NC(=O)c2ccc(N/N=C/c3cccc(O)c3)c([N+](=O)[O-])c2)cc1 | 34.6 µM
55 | CC(C)(C)C1CCc2onc(C(=O)Nc3cccc(O)c3)c2C1 (stereo not drawn) | > 35 µM (inactive)
56 | CCOc1cc(/C=N/Nc2cc(C)nc(-n3nc(C)cc3C)n2)ccc1O | > 35 µM (inactive)
57 | COc1ccc(NC(=S)NC(NC(=O)/C=C/c2ccccc2)C(Cl)(Cl)Cl)cc1 (stereo not drawn) | > 35 µM (inactive)
58 | Nc1nc(F)nc2c1ncn2[C@@H]1O[C@H](CO)[C@@H](O)[C@H]1O | > 35 µM (inactive)
59 | CC(C)N=c1scc(-c2ccco2)n1/N=C/c1ccc(O)c(O)c1 | > 35 µM (inactive)
60 | CCOC(=O)COc1ccccc1/C=C\[N+](=O)[O-] | 10.5 µM
61 | CCOc1cc(/C=C2/C(=N)N3C=CSC3=NC2=O)ccc1OCCCOc1ccccc1C | 35.4 µM
62 | COc1ccc(-c2nc(NC(=O)c3n[nH]c(=O)c4ccccc34)sc2C)cc1 | > 35 µM (inactive)
63 | CCCCC1CCC(C(=O)N(CC(C)C)c2c(N)n(Cc3ccccc3)c(=O)[nH]c2=O)CC1 (stereo not drawn) | 8.13 µM
64 | C=C1CCc2c([nH]c3ccc(OCC(C)C)cc23)C1=O | 8.5 µM
65 | COc1ccc(C2CC(c3c(O)cc(C)oc3=O)=NCCS2)c(OC)c1 (stereo not drawn) | > 35 µM (inactive)
66 | COC(=O)c1ccc2c(c1)C(C)(C)C(/C=C/c1ccccc1O)=[N+]2C | 11.3 µM

Row | Structure (SMILES) | AC50
67 | Cn1cc([N+](=O)[O-])c(C(=O)Nc2cc(Oc3ccccc3)cc([N+](=O)[O-])c2)n1 | 19.5 µM
68 | Nc1c(C(=O)Nc2ccc(S(=O)(=O)N3CCCC3)cc2)sc2nc3ccc(OC(F)(F)F)cc3cc12 | 23.3 µM
69 | COc1ccccc1-c1cc(C(F)(F)F)nc(S(=O)(=O)CCCC(=O)NC(C)C)n1 | 8.84 µM
70 | Cc1cccc(Nc2nc(N)c([N+](=O)[O-])c(N3CCCC(C)C3)n2)c1 (stereo not drawn) | > 35 µM (inactive)
71 | CCOc1ccc2nc(NCCNC(=O)Nc3cccc(C)c3)c(C#N)cc2c1 | 33.9 µM
72 | CC(=O)OC(C)(C)/C=C/C(=O)C(C)(O)C1[C@H](O)C[C@@]2(C)C3CC=C4C(CC[C@@H](O)C4(C)C)[C@]3(CO)C(=O)C[C@]12C (stereo partly drawn) | > 35 µM (inactive)
73 | COc1ccccc1CCNC(C)CCc1ccc(O)cc1 (stereo not drawn) | > 35 µM (inactive)
74 | CCOC(=O)/C(=C\c1ccc(OC(F)F)cc1)C1=Nn2c(nnc2-c2ccc(Cl)cc2)SC1 | 4.71 µM
75 | CC(=O)Nc1ccc(NC(=O)C(C)OC(=O)/C=C/c2cn(-c3ccccc3)nc2-c2cccnc2)cc1 (stereo not drawn) | 27.5 µM
76 | Oc1[nH]c2ccc(Br)cc2c1N=NC(=S)Nc1ccc(F)cc1 | > 35 µM (inactive)
77 | COC(=O)[C@@]1(C)CC[C@]2(C)CC[C@@]3(C)C(=CC(=O)C4[C@@]5(C)CC[C@H](O)C(C)(C)[C@@H]5CC[C@]43C)[C@H]2C1 (stereo partly drawn) | > 35 µM (inactive)
78 | CCc1nc(N=Nc2c(O)[nH]c3ccccc23)c2c3c(sc2n1)CCC3 | 20.7 µM
79 | COc1cc(SC#N)ccc1N=Cc1c(C)[nH]n(-c2ccc(C)cc2)c1=O | 25.3 µM
80 | CCOC(=O)c1ccc(-c2ccc(/C=N/NC(=O)CN(c3cccc(C)c3)S(C)(=O)=O)o2)cc1 | 36.2 µM
81 | CCc1ccc(NC(=O)c2nc(S(=O)(=O)Cc3ccccc3)ncc2Cl)cc1 | > 35 µM (inactive)
82 | CCOC(=O)/C(=C\c1cccnc1)C(=O)c1cc(C(C)=O)c(Nc2ccccc2)s1 | 4.1 µM
83 | CCOc1ccc(N2C(=O)/C(=C\c3ccc(O)c(OC)c3)S(=O)(=O)C2c2cccc([N+](=O)[O-])c2)cc1 (stereo not drawn) | > 35 µM (inactive)
84 | CC(=O)Nc1ccc(NC(=O)C(=O)NCC(c2ccco2)N2CCc3ccccc32)cc1 (stereo not drawn) | 28.9 µM
85 | COC(=O)Cc1csc(/N=C/c2c(O)n(-c3cccc(C(F)(F)F)c3)c(=O)c3ccccc23)n1 | 18.1 µM
86 | Cc1ccc(C2(c3ccc(C)cc3)CC2C(=O)Nc2ccc([N+](=O)[O-])cc2O)cc1 (stereo not drawn) | > 35 µM (inactive)
87 | COc1ccc(-c2oc(=O)c3cc(OC)c(OC)cc3c2/C=C/c2cccc([N+](=O)[O-])c2)cc1 | > 35 µM (inactive)
88 | CCC1CCCCN1S(=O)(=O)c1ccc(NC(=O)c2nc(S(C)(=O)=O)ncc2Cl)cc1 (stereo not drawn) | 3.73 µM
